Bioassay records deposited in PubChem by several laboratories.
A selection: hits, their analogues and other compounds. The true share with any hit is near 3.9%.
TAAR1 agonist – human TAAR1 agonism | Q96RJ0 | CHO RD-HGA16 TAAR1, Fluo-8 calcium fluorescence; vehicle wells 0%, saturating PEA agonist 100% | activation, % at 3 µM | hit rate 0.99% among 360,000 | AID 624467;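 active = activation above the mean activation of all test compounds in the run plus 3 SD, cut at about 38% in these data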
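Test system: RD-HGA16 (CHO) cells co-expressing Gα16 and hTAAR1 / Benchmarks: DMSO vehicle as 0%, PEA at EC100 as 100% / Repeats: no replicates (n 1) / Measure: % activation from peak over basal fluorescence ratio, DMSO-to-PEA scaled / Timing: 17-24 h plating, Fluo-8 75 min 37 °C, 30 min RT / Technique: kinetic Fluo-8 calcium fluorescence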
ANO1 activ – activators or potentiators of mouse TMEM16A chloride channel; HEK293 TMEM16A/YFP-H148Q/I152L, iodide quench fluorescence; stronger effect = lower value; B-score at 10 µM; hit rate 0.3% among 340,000; AID 623877;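 active = fluorescence-ratio B-score plate-corrected deviation score at least 3 library SD below zero, with starting fluorescence score within 5 deviations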;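 note: channel opened by trigger with iodide after compound preincubation; score built on the fluorescence ratio of max minus min over baseline; more negative score means more quench and so TMEM16A activation or potentiation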
Target sequence (Q8BHY3 whole entry, looked up): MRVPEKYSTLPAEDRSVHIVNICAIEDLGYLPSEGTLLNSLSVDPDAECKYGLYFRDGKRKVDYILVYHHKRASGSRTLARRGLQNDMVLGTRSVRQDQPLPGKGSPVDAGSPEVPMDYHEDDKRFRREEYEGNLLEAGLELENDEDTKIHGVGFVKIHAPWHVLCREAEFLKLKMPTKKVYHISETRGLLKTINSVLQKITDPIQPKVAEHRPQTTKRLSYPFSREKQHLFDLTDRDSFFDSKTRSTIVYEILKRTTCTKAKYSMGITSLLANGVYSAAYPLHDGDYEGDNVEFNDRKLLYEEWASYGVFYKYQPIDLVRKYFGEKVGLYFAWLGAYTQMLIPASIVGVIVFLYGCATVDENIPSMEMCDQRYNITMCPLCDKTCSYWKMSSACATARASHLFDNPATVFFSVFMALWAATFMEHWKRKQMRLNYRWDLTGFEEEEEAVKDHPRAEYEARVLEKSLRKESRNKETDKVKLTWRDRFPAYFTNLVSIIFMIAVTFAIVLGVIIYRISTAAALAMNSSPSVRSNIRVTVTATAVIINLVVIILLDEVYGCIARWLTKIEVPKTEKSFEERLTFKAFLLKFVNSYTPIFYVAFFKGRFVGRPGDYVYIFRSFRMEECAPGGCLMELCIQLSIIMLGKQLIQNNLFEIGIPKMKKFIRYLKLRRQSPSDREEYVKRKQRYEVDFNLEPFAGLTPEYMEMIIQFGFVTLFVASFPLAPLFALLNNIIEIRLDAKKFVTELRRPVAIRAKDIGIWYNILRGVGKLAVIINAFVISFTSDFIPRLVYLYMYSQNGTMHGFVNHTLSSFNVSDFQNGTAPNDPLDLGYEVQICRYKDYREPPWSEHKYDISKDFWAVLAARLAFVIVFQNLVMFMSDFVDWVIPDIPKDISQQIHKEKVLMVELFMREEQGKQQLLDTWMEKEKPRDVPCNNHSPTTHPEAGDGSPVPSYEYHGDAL
TAAR1 antag – human TAAR1 antagonism | hit rate 1.5% among 360,000 | Q96RJ0 | inhibition, % at 3 µM | CHO RD-HGA16 TAAR1, Fluo-8 calcium fluorescence, antagonist;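 active = inhibition above a per-plate cutoff, the mean inhibition of test compounds on that plate plus 3 SD, cut at about 49% in these data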;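 note: 0% = DMSO plus EC80 beta-PEA response and 100% = DMSO alone without agonist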
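Test system – hTAAR1-expressing CHO RD-HGA16 cells, Gα16-coupled · Reagent – β-PEA at EC80 concentration, post-compound challenge · Compound dosing – 3 µM, single point · Timing – 140 s kinetic read after compound, 140 s after agonist · Detection – Fluo-8 intracellular calcium dye fluorescence, real-time kinetic reads · Control set – DMSO and EC80 PEA controls · Repeats – n of 1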
CRFR2-BP antag – antagonists of CRF-binding protein/CRF-R2 receptor complex. HEK293 CRF-R2/CRF-BP, CRF-induced calcium fluorescence. inhibition, % at 11.8 µM. hit rate 0.59% among 350,000. AID 588475;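 active = inhibition of the ligand-induced calcium signal above about 50% at the single tested concentration, limit read from the data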
CRFR2-BP ag – CRF-BP/CRF-R2 complex agonism; HEK293 CRF-R2/CRF-BP, calcium dye fluorescence (FLIPR); percent of saturating CRF peptide response; activation, % at 13.2 µM; hit rate 0.46% among 350,000; AID 588473;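 active = activation of at least 50%, plus an integration ratio under a set limit after plate pattern correction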;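 note: plate controls were neutral control wells without compound for no effect and CRF at EC100 for full effect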
ANO1 block – mouse TMEM16A channel inhibition, primary screen. Q8BHY3. normalized B-score (activity score, 25-100; higher = stronger inhibition) at 10 µM. AID 588511. HEK293 TMEM16A/YFP iodide influx fluorescence, ionomycin. hit rate 1.2% among 310,000;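 active = ratio plate-corrected score three or more library SD toward inhibition, starting fluorescence score within five deviations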;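 note: score derived from kinetic fluorescence span divided by baseline fluorescence per well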
* = called active by the depositor; i = inactive; . = no result given; ! = not confirmed by another sample.

SMILES	TAAR1 agonist	ANO1 activ	TAAR1 antag	CRFR2-BP antag	CRFR2-BP ag	ANO1 block
O=C(Cc1ccc2ccccc2c1)NC(Cc1ccccc1)C(=O)O (configuration not stated)	2	i	-3	-3	-3	.
COc1ccc(NC(=S)N2CCC(C(=O)c3ccc(OC)cc3)CC2)cc1	4	i	8	4	1	i
N#CCCN(C(=O)COC(=O)c1ccc2ccccc2n1)c1ccccc1	13	i	2	28	-1	.
Cc1nn(CC(=O)Nc2ccc(Br)cc2F)c(=O)c2cccn12	2	i	-20	8	0	i
CCC(=O)c1ccc(OCC(O)CN(CCc2ccccc2)Cc2ccccc2)cc1 (configuration not stated)	20	i	2	4	-1	100*
O=C(NCC(=O)N(Cc1cccs1)C(C(=O)NC1CCCCC1)c1ccco1)c1ccco1 (configuration not stated)	18	i	52*	-6	0	i
CCC(C)Sc1ccc(-c2nc3ccccn3c2NCc2ccccc2)cc1OC (configuration not stated)	.	i	.	1	-1	.
CC(=O)Nc1ccc2cc3ccc(NC(C)=O)cc3nc2c1	2	-9.8*	-7	11	0	i
O=C1Nc2ccc(Cl)cc2[C@@](C#CC2CC2)(C(F)(F)F)O1	.	.	.	.	.	100*
O=S1(=O)N[C@H](Cc2ccccc2)COc2cc(N3CCN(Cc4ccccc4F)CC3)ccc21	2	.	-4	.	.	.
CNC(=S)/N=C/NOCc1ccc(Cl)cc1Cl	9	i	22	22	12	100*
COc1cc(C(=O)N/N=C/c2ccc(OC)c(CN3CCN(c4ccc(F)cc4)CC3)c2)ccc1O	1	i	13	-2	-1	i
CCN1C(=O)c2cccc3c(S(=O)(=O)N(C(C)=O)c4ccc(OC(C)=O)cc4)ccc1c23	21	i	49*	4	1	.
COc1ccccc1C1CCN(C(=O)c2ccc(Cl)cc2)CC1	5	i	0	-6	-1	i
CCC(Sc1nc2cc(OC)c(OC)cc2c(=O)n1CCc1ccc(S(N)(=O)=O)cc1)C(=O)NCCOC (configuration not stated)	5	-4.7*	9	8	-1	i
O=C(NNC1=C(C(=O)C(F)(F)F)CCC1)c1ccccc1Cl	2	-19*	2	14	0	i
Cc1ccccc1-c1cccc([C@@H]2C[C@H]3[C@H](CON3C)CN2S(=O)(=O)c2ccccc2C)c1	3	.	22	7	1	.
COc1ccc(O)c(/C=C2/SC(=S)N(Cc3ccccc3)C2=O)c1	14	i	10	-74	74*	i
COc1ccccc1CNC(=O)c1csc(Cc2ccc(Cl)cc2)n1	8	i	50*	13	1	i
C/C(N)=C(/C#N)C(=O)CSc1nnc(SCc2ccc(Cl)cc2)s1	4	i	52*!	22	-1	i
COCCCNC(=O)C1CC(=O)N(Cc2ccc(OC)cc2)C1 (configuration not stated)	-2	i	5	2	-1	i
CCOC(=O)C(Sc1nnc(-c2ccncc2)o1)C(C)=O (configuration not stated)	7	i	0	94*	-3	i
COC(=O)c1c(-c2ccc(S(C)(=O)=O)cc2)sc2cc(OC)ccc12	13	i	9	-6	-1	.
CC(Sc1nnnn1-c1ccccc1)C(=O)Nc1ccccc1-c1ccccc1 (configuration not stated)	0	i	-5	54*	0	i
O=C(Oc1ccccc1)N1CCN(C(=O)c2ccco2)CC1	1	i	1	7	-2	i
SMILES	TAAR1 agonist	ANO1 activ	TAAR1 antag	CRFR2-BP antag	CRFR2-BP ag	ANO1 block
CN(C)C1=NC[C@H](Cc2ccccc2)N1CCC1CCCC1	6	i	8	-19	5	i
COc1ccc(CN2C(=O)c3ccccc3C(/C=N\OCc3ccc(F)cc3)C2=O)cc1 (configuration not stated)	10	i	21	-2	0	25*
O=C(COC(=O)c1ccccc1C(=O)OCC(=O)NCCc1c[nH]c2ccccc12)NCCc1c[nH]c2ccccc12	34	i	76*	3	0	i
O=C(COC(=O)c1c2c(nc3ccccc13)/C(=C/c1cccc([N+](=O)[O-])c1)CCC2)NC1CCS(=O)(=O)C1 (configuration not stated)	11	i	51*	-2	2	i
COc1cc(C2C3=C(COC3=O)Oc3cc4c(cc32)OCO4)cc(OC)c1O (configuration not stated)	7	i	-16	2	3	.
Cc1ccc(NC(=O)c2cccc(F)c2)cc1S(=O)(=O)N1CCCCCC1	8	i	15	-27	1	i
O=C1NC[C@@H](c2ccccc2)OC(=O)[C@@H](Cc2ccc(F)cc2)C/C=C\C[C@@H]1CC(=O)N(CCO)Cc1ccccc1	38*	i	69*	-4	0	.
COc1ccc2nc3ccccc3[n+]([O-])c2c1	3	-10*	-11	7	58*	.
Cc1cccc(N2CC(C(=O)Nc3ccc(S(=O)(=O)Nc4nccs4)cc3)CC2=O)c1C (configuration not stated)	9	i	-4	-11	1	i
COc1cccc(C2C(C(=O)Nc3cccnc3)=C(C)Nc3nnnn32)c1OC (configuration not stated)	6	i	15	-3	1	i
CCCCNc1c(-c2cccc(-c3ccc(OC)cc3)c2)nc2ccc(C)cn12	12	i	81*	44	-2	i
CNc1nc(Oc2cccc(NC(C)=O)c2)c2sccc2n1	10	.	-23	.	.	.
Cc1nn(-c2ccc(C(=O)N3CCN(S(=O)(=O)c4ccccc4C(F)(F)F)CC3)cc2)c(C)c1Cl	0	-5.8*	-8	-2	-2	.
CCCNS(=O)(=O)c1cccc(C(=O)NC2CCCc3ccccc32)c1 (configuration not stated)	1	i	-6	52*	-1	i
Cc1ccc(CSc2nnc(SCC(=O)N/N=C/c3c(C)nn(-c4ccccc4)c3C)s2)cc1	3	i	40	8	3	25*
C/C(=N\Nc1cc(C)nc(-c2ccccc2)n1)c1cccc([N+](=O)[O-])c1	0	i	-5	119*	6	i
CCCCCCCN(c1ccccc1)C1C[C@H]2CCCC(=O)N3CC[C@@H](C1)[C@@H]23 (some centres not stated)	16	.	-16	.	.	.
